ChEMBL document CHEMBL4665726, “Development of a selective HDAC inhibitor aimed at reactivating the HIV latent reservoir” (Bioorg Med Chem Lett, 2020)

Key:
[1] = Unbound volume of distribution in Wistar Han rat at 2 mg/kg, iv or 10 mg/kg, po; assay type: ADME, organism-based; conditions: in vivo
[2] = Half life in Wistar Han rat at 2 mg/kg, iv or 10 mg/kg, po; assay type: ADME, organism-based; conditions: in vivo
Histone deacetylase 3 = Histone deacetylase 3 (Homo sapiens, UniProt O15379); test: Inhibition of HDAC3 (unknown origin)
[3] = biological target: T1, Class 1 histone deacetylase (Homo sapiens, UniProt Q13547+O15379+Q92769+Q9BY41); test: Inhibition of Class 1 HDAC in VSV-G-pseudotyped HIV infected human 2C4 cell Jurkat model assessed as reactivation of HIV latency in presence of 5% NHS by fluorescent reporter gene assay
Summary of the method: (§1)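 Latently infected Jurkat 2C4 cells (HIV latency model) were tested for reactivation of silenced provirus in parallel at two normal human serum levels: 0.1% and 5%. The paired runs gauge the potency shift from plasma protein binding.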

Histone deacetylase 8 = biological target: T2, Histone deacetylase 8 (Homo sapiens, UniProt Q9BY41); test: Inhibition of HDAC8 (unknown origin)
T2 sequence (Q9BY41 whole entry): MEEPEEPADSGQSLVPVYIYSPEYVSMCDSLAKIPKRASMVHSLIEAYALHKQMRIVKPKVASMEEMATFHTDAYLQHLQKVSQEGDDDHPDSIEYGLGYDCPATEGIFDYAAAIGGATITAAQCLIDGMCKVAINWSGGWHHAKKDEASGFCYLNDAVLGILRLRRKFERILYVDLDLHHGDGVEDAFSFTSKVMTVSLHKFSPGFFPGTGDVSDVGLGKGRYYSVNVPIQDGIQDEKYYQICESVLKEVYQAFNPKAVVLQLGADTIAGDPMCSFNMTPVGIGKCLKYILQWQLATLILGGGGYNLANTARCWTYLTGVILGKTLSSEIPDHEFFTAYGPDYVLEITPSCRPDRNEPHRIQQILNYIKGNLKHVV

Histone deacetylase 1 = Histone deacetylase 1 (Homo sapiens, UniProt Q13547); test: Inhibition of HDAC1 (unknown origin)
[4] = Unbound clearance in Wistar Han rat at 2 mg/kg, iv or 10 mg/kg, po; assay type: ADME, organism-based; conditions: in vivo
Histone deacetylase 2 = Histone deacetylase 2 (Homo sapiens, UniProt Q92769); test: Inhibition of HDAC2 (unknown origin)
[5] = biological target: T3, Protein deacetylase HDAC6 (Homo sapiens, UniProt Q9UBN7); test: Inhibition of HDAC6 (unknown origin)
T3 sequence (Q9UBN7 whole entry): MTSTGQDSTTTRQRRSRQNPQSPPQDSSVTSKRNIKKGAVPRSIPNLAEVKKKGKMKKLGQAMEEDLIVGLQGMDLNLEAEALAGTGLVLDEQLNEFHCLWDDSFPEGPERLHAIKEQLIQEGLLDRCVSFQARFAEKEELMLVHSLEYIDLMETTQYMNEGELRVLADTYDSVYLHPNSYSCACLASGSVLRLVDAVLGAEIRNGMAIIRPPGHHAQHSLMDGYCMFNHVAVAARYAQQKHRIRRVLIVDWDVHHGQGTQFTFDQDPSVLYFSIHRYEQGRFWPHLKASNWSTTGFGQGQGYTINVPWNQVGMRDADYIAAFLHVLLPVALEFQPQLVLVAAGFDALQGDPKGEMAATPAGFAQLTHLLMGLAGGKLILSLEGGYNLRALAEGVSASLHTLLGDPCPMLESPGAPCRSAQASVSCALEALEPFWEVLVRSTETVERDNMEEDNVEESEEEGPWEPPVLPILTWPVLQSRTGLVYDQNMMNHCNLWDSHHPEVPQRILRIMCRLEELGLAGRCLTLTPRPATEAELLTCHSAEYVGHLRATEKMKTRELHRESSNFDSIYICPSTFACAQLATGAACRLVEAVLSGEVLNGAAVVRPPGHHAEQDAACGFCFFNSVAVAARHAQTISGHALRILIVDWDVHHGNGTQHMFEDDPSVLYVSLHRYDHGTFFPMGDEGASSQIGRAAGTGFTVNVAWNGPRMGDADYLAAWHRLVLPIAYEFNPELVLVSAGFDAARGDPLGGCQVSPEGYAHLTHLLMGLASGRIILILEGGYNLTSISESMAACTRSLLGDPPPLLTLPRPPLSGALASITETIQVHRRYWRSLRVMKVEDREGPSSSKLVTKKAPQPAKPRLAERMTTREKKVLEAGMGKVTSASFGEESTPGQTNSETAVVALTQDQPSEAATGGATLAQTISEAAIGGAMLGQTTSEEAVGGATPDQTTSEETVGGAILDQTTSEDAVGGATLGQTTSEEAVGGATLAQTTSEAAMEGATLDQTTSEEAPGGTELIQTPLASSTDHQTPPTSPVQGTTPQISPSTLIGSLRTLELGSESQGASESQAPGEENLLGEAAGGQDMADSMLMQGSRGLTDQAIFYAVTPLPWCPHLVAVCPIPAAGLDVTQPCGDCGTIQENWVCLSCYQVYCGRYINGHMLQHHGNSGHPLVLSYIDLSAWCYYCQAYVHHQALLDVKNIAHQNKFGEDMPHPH

[6] = Apparent permeability of the compound; assay type: ADME; conditions: not told
[7] = biological target: T1, Class 1 histone deacetylase; test: Inhibition of Class 1 HDAC in VSV-G-pseudotyped HIV infected human 2C4 cell Jurkat model assessed as reactivation of HIV latency in presence of 0.1% NHS by fluorescent reporter gene assay; summary of the method: as §1
[8] = Oral bioavailability in Wistar Han rat at 10 mg/kg; assay type: ADME, organism-based; conditions: in vivo

Sequence of Histone deacetylase 2 (Q92769 whole entry): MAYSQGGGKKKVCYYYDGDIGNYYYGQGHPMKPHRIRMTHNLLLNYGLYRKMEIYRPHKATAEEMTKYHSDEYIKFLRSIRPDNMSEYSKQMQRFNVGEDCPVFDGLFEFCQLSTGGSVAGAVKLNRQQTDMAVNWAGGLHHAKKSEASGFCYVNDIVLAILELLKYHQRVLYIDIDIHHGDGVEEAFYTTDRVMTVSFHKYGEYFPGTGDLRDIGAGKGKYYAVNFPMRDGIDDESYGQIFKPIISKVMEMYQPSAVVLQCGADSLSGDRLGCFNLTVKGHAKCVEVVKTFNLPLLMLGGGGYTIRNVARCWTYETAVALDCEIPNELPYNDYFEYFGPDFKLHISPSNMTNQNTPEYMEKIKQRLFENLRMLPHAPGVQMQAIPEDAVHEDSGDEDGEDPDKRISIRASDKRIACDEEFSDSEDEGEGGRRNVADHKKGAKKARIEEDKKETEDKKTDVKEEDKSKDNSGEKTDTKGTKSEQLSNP
Sequence of Histone deacetylase 3 (O15379 whole entry): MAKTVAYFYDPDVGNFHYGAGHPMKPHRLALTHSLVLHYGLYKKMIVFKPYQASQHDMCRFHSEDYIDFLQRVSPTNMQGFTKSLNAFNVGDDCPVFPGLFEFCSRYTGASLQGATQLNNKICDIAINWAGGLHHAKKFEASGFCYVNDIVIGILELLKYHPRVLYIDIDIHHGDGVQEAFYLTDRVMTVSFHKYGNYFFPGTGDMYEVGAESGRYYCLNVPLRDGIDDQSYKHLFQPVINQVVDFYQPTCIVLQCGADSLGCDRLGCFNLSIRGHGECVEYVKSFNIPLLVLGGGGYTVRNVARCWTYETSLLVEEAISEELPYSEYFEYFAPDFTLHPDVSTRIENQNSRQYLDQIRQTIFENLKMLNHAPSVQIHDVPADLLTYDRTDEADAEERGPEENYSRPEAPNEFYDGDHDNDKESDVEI
Sequence of Histone deacetylase 1 (Q13547 whole entry): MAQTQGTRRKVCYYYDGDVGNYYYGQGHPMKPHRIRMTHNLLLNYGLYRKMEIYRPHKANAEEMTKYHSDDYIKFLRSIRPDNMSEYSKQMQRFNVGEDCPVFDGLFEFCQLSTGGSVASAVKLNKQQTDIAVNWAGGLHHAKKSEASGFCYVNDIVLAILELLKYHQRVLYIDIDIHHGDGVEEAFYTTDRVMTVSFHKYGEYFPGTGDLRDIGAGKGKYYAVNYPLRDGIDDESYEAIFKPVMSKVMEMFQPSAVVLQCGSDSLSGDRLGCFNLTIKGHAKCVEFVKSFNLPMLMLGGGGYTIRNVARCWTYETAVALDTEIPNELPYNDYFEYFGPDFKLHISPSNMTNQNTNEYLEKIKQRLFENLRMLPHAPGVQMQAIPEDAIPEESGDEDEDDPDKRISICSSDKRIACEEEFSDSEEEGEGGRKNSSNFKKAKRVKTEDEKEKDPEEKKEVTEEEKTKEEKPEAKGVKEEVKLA

Structure (SMILES)	Vdu [1]	half-life [2]	IC50 (Histone deacetylase 3)	EC50 [3]	IC50 (Histone deacetylase 8)	IC50 (Histone deacetylase 1)	CL free [4]	IC50 (Histone deacetylase 2)	IC50 [5]	Papp [6]	EC50 [7]	bioavailability [8]
CCC(=O)CCCCC[C@H](NC(=O)C1CN(C)C1)c1[nH]c(-c2ccccc2)nc1C(N)=O	45 L/kg	6.4 h	2.5 nM	269 nM	5420 nM	1.9 nM	166 mL/min/kg	18.1 nM	9830 nM	1.1 ×10⁻⁶ cm/s	294 nM	0%
CCC(=O)CCCCC[C@H](NC(=O)[C@H]1CC12CCN(C)CC2)c1[nH]c(-c2ccc3nn(C)cc3c2)nc1C#N			0.3 nM	322 nM	12400 nM	0.4 nM		2.1 nM	9040 nM		247 nM	
CCC(=O)CCCCC[C@H](NC(=O)[C@H]1CC12CCN(C)CC2)c1[nH]c(-c2ccc(F)cc2)nc1C(N)=O			0.9 nM	276 nM	6800 nM	0.6 nM		6.3 nM	17600 nM		166 nM	
CCC(=O)CCCCC[C@H](NC(=O)[C@H]1CC12CCN(CC)CC2)c1[nH]c(-c2ccc(F)cc2)nc1C#N			1.8 nM	259 nM	9370 nM	2.8 nM		11.7 nM	23600 nM		161 nM	
CCC(=O)CCCCC[C@H](NC(=O)[C@H]1CC12CCN(C)CC2)c1[nH]c(-c2cccnc2OC)nc1C#N			34.8 nM	1669 nM	38100 nM	58.9 nM		229 nM	17100 nM		2112 nM	
CCC(=O)CCCCC[C@H](NC(=O)[C@H]1CC12CCN(C)CC2)c1[nH]c(-c2ccc(F)cc2)nc1C#N	40 L/kg	4 h		409 nM		3.8 nM	244 mL/min/kg			1.7 ×10⁻⁶ cm/s	233 nM	1%
CCC(=O)CCCCC[C@H](NC(=O)CN(C)C)c1[nH]c(-c2ccc(F)cc2)nc1C#N			26.8 nM	3532 nM	29500 nM	47.9 nM		219 nM	43300 nM		1605 nM	
CCC(=O)CCCCC[C@H](NC(=O)[C@H]1CC12CCN(C)CC2)c1[nH]c(-c2ccc3nc(C)ccc3c2)nc1C#N			0.2 nM	97 nM	9830 nM	0.3 nM		1.5 nM	6300 nM		105 nM	
CCC(=O)CCCCC[C@H](NC(=O)C1CCOCC1)c1[nH]c(-c2ccc(F)cc2)nc1C(N)=O			3.4 nM	1504 nM	7570 nM	12.3 nM		73.8 nM	27900 nM		1834 nM	
CCC(=O)CCCCC[C@H](NC(=O)[C@H]1CC12CCN(C)CC2)c1[nH]c(-c2cc3ccccc3nc2OC)nc1C#N			101 nM	1351 nM	> 45000 nM	97.9 nM		177 nM	8970 nM		548 nM	
